Data reported in ChEMBL document CHEMBL4145631, “Riluzole-Triazole Hybrids as Novel Chemical Probes for Neuroprotection in Amyotrophic Lateral Sclerosis” (ACS Med Chem Lett, 2018).
The source made the active and inactive calls.

Experiments:
[1] = test system: Cortical neurone; assay: Neuroprotective activity against kainate-induced cell damage in mouse primary cortical neurons assessed as reduction in kainate-induced neurofilament loss by measuring increase in MAPK level at 1 uM pretreated followed by kainate challenge measured after 18 hrs by fluorescence assay; assay type: functional, cell-based; details: in the assay text read “MAP2” for “MAPK”
Summary of the method: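 Mouse primary cortical neurons cultured as previously described; dendritic processes stained with anti-MAP2 antibody. Cell-profile perimeter measured by image analysis, each condition normalized to kainate-only.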

[2] = organism: Mus musculus; assay: Neuroprotective activity against kainate-induced cell damage in mouse primary motor neurons assessed as reversal of kainate-induced neuronal length preceding cell death at […] by fluorescence assay; assay type: functional
Summary of the method: (§1)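 Mouse primary motor neurons, fixed after treatment and stained with SMI-32 for neurofilaments, then fluorescently imaged. Sholl analysis counted process intersections at each 100 μm radius from the cell centre. Ten cells per condition, three independent experiments, data pooled.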

[3] = test system: Cortical neurone; assay: Neuroprotective activity against kainate-induced cell death in mouse primary cortical neurons by MTT assay; assay type: functional, cell-based
[4] = test system: Cortical neurone; assay: Neuroprotective activity against kainate-induced cell death in mouse primary cortical neurons by cell counting method; assay type: functional, cell-based
[5] = test system: Cortical neurone; assay: Neuroprotective activity against kainate-induced cell death in mouse primary cortical neurons by caspase activation method; assay type: functional, cell-based
[6] = organism: Mus musculus; assay: Neuroprotective activity against kainate-induced cell death in mouse primary motor neurons by MTT assay; assay type: functional
[7] = organism: Mus musculus; assay: Neuroprotective activity against kainate-induced cell death in mouse primary motor neurons by cell counting method; assay type: functional
[8] = organism: Mus musculus; assay: Neuroprotective activity against kainate-induced cell death in mouse primary motor neurons by caspase activation method; assay type: functional
[9] = test system: Rattus norvegicus; assay: Protection against glutamate-induced seizures in ip dosed Sprague-Dawley rat pretreated for 30 mins followed by glutamate challenge and measured for 30 mins; assay type: functional
[10] = test system: Cortical neurone; assay: Neuroprotective activity against kainate-induced cell damage in mouse primary cortical neurons assessed as reversal of kainate-induced reduction in calcium flux by fura-2-AM dye based fluorescence assay; assay type: functional
Summary of the method: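 Mouse primary cortical neurons loaded with fura-2AM for 45 min, washed, then depolarized with 10 mM KCl to drive Ca2+ entry through voltage-gated calcium channels. Flux read on a plate-based system.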

[11] = organism: Mus musculus; assay: Neuroprotective activity against kainate-induced cell damage in mouse primary motor neurons assessed as reversal of kainate-induced neuronal length preceding cell death by fluorescence assay; assay type: functional; summary of the method: as §1
[12] = organism: Mus musculus; assay: Neuroprotective activity against kainate-induced cell damage in mouse primary motor neurons assessed as reversal of kainate-induced neuronal length preceding cell death at 500 nM by fluorescence assay; assay type: functional; summary of the method: as §1
[13] = test system: Cortical neurone; assay: Toxicity in mouse primary cortical neurons assessed as MAP2 loss by fluorescence assay; assay type: cell-based
Summary of the method: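 MAP2 immunostaining of dendritic processes in mouse primary cortical neurons, with cell-profile perimeter measured by image analysis.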

Structure (SMILES)	Activity [1]	Activity [2]	Activity [3]	Activity [4]	Activity [5]	Activity [6]	Activity [7]	Activity [8]	ED50 [9]	Activity [10]	Activity [11]	Activity [12]	Activity [13]
Nc1nc2ccc(OC(F)(F)F)cc2s1 [RILUZOLE]	inactive	Active	inactive	inactive	inactive	inactive	inactive	inactive	3.2 mg/kg	–	–	–	–
N=c1sc2cc(OC(F)(F)F)ccc2n1CCn1cc(-c2ccccc2)nn1	inactive	–	inactive	inactive	inactive	inactive	inactive	inactive	–	Active	inactive	–	–
CCc1ccc(-c2cn(CCn3c(=N)sc4cc(OC(F)(F)F)ccc43)nn2)cc1	Active	–	inactive	inactive	inactive	inactive	inactive	inactive	–	Active	inactive	–	–
N=c1sc2cc(OC(F)(F)F)ccc2n1CCn1cc(-c2ccncc2)nn1	Active	–	inactive	inactive	inactive	inactive	inactive	inactive	–	Active	–	Active	–
N=c1sc2cc(OC(F)(F)F)ccc2n1CCn1cc(-c2ccc(Br)cc2)nn1	Active	–	inactive	inactive	inactive	inactive	inactive	inactive	–	Active	inactive	–	–
COC(=O)c1ccc(-c2cn(CCn3c(=N)sc4cc(OC(F)(F)F)ccc43)nn2)cc1	inactive	–	inactive	inactive	inactive	inactive	inactive	inactive	–	Active	–	–	Toxic
N=c1sc2cc(OC(F)(F)F)ccc2n1CCN1CCN(c2ccccc2)CC1	–	–	–	–	–	–	–	–	3.5 mg/kg	–	–	–	–
N=c1sc2cc(OC(F)(F)F)ccc2n1CCN1CCC(c2ccccc2)CC1	–	–	–	–	–	–	–	–	3 mg/kg	–	–	–	–
N=c1sc2cc(OC(F)(F)F)ccc2n1CCn1cc(-c2ccsc2)nn1	inactive	–	inactive	inactive	inactive	inactive	inactive	inactive	–	Active	–	–	–
CCCCCCc1ccc(-c2cn(CCn3c(=N)sc4cc(OC(F)(F)F)ccc43)nn2)cc1	inactive	–	inactive	inactive	inactive	inactive	inactive	inactive	–	Active	–	–	–
N=c1sc2cc(OC(F)(F)F)ccc2n1CCn1cc(-c2ccccc2C(F)(F)F)nn1	inactive	–	inactive	inactive	inactive	inactive	inactive	inactive	–	Active	–	–	–
COc1ccc(-c2cn(CCn3c(=N)sc4cc(OC(F)(F)F)ccc43)nn2)cc1	inactive	–	inactive	inactive	inactive	inactive	inactive	inactive	–	Active	–	–	–
N=c1sc2cc(OC(F)(F)F)ccc2n1CCn1cc(-c2ccccc2N)nn1	Active	–	inactive	inactive	inactive	inactive	inactive	inactive	–	Active	–	–	–
COc1cccc(-c2cn(CCn3c(=N)sc4cc(OC(F)(F)F)ccc43)nn2)c1	inactive	–	inactive	inactive	inactive	inactive	inactive	inactive	–	Active	–	–	–
N=c1sc2cc(OC(F)(F)F)ccc2n1CCn1cc(-c2cccc(C(F)(F)F)c2)nn1	inactive	–	inactive	inactive	inactive	inactive	inactive	inactive	–	Active	–	–	–
